Experimental data reported in article PMC3090679 (Biochemistry, 2011).
Residue numbers refer to the chain shown, from its start. “Also recorded” adds a separate entry of the source. Where two headings read alike, the source gives them in different places.

What was measured:
[1] = target: T1, RGS8 (Homo sapiens, UniProt P57771); experiment: ThermoFluor thermal stability, RGS8; assay type: binding
T1 sequence (P57771 56-171 limits assumed): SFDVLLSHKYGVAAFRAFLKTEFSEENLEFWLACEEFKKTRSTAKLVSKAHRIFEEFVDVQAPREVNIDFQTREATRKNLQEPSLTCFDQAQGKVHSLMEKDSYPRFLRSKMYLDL

[2] = target: T2, RGS4 wild Type (Homo sapiens, UniProt P49798); experiment: FCPIA, RGS4/Gαo binding
T2 sequence (P49798 52-205 limits assumed): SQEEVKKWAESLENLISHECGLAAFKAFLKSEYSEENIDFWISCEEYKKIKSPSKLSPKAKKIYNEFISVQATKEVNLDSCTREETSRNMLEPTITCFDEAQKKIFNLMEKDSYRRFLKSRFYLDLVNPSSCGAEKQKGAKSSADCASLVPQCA

[3] = target: T3, Gαo (Homo sapiens, UniProt P09471); experiment: Single turnover GTPase assay, intrinsic Gαo rate; assay type: biochemical; conditions: 100 μM
T3 sequence (P09471 whole entry): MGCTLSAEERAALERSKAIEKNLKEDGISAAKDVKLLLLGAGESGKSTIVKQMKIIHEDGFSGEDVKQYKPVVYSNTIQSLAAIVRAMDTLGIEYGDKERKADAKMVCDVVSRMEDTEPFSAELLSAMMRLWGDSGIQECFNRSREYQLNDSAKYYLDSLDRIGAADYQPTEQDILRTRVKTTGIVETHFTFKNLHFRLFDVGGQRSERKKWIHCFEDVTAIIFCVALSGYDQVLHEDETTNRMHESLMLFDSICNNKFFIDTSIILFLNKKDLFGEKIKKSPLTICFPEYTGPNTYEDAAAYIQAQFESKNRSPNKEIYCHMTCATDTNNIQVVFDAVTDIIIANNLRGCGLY
Method in brief: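 N-terminally 6×His-tagged Gαo was purified to >90% homogeneity. Single-turnover hydrolysis of isotopically diluted γ[32P]GTP was measured. Results are expressed as the rate constant k (sec−1) of GTP hydrolysis.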

[4] = target: T4, 107C RGS8 (Homo sapiens, UniProt P57771, C142S); experiment: Gel filtration then FCPIA competition, 107C RGS8; assay type: binding; conditions: 107C RGS8 after gel filtration
T4 sequence (P57771 74-189 isoform P57771-2 C160S): T1 sequence (P57771 56-171 limits assumed) with C87S

[5] = target: T1, RGS8; experiment: FCPIA, RGS8/Gαo binding
[6] = target: T3, Gαo; experiment: ThermoFluor thermal stability, Gαo; assay type: binding
[7] = target: T5, WT RGS8 (Homo sapiens, UniProt P57771); experiment: ESI-LC/MS protein adduct analysis, WT RGS8; conditions: WT RGS8 2 μM
T5 sequence (P57771 56-171 limits assumed): T1 sequence (P57771 56-171 limits assumed)

[8] = target: T6, RGS4-stimulated GTP hydrolysis by Gαo (Homo sapiens, UniProt P49798); experiment: Single turnover GTPase assay, RGS4 GAP activity; assay type: biochemical
T6 sequence (P49798 52-205 limits assumed): T2 sequence (P49798 52-205 limits assumed)
Method in brief: (§1)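 Single-turnover measurement of Gαo GTP hydrolysis, with or without RGS4 or RGS8, in the presence of test compound, following a previously published method. The RGS8 homology domain was an N-terminal 6×His construct from pQE-80 carrying native Cys107 and Cys160. All proteins were purified to >90% homogeneity, and Gαo activity was confirmed by [35S]GTPγS binding. Output is the GTP hydrolysis rate constant k (sec−1).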

[9] = system: Gαo-dependent membrane translocation of GFP-RGS4 in HEK293T cells; experiment: RGS4 membrane translocation in living cells; assay type: cell-based, human; conditions: 100 μM
[10] = target: T7, RGS8-stimulated GTP hydrolysis by Gαo (Homo sapiens, UniProt P57771); experiment: Single turnover GTPase assay, RGS8 GAP activity; assay type: biochemical
T7 sequence (P57771 56-171 limits assumed): T1 sequence (P57771 56-171 limits assumed)
Method in brief: as §1

[11] = target: T8, RGS7 (Homo sapiens, UniProt P49802); experiment: FCPIA, RGS7/Gαo binding
T8 sequence (P49802 333-448 limits assumed): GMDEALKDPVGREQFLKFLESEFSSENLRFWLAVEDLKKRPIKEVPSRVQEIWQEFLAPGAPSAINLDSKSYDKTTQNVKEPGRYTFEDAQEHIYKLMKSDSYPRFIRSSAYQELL
Method in brief: (§2)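 Constructs were RGS19 ΔC11 as an MBP/10×His fusion and the RGS7 homology domain as a GST fusion. Each was chemically biotinylated, immobilised on avidin microspheres and pretreated with test compound or vehicle for 15 min at room temperature. Beads were then mixed with AlexaFluor-532-Gαo plus GDP/AlF and binding was read by flow cytometry. IC50 is the mean±SEM of at least three independent experiments.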

[12] = target: T9, RGS16 (Homo sapiens, UniProt O15492); experiment: FCPIA, RGS16/Gαo binding
T9 sequence (O15492 1-202): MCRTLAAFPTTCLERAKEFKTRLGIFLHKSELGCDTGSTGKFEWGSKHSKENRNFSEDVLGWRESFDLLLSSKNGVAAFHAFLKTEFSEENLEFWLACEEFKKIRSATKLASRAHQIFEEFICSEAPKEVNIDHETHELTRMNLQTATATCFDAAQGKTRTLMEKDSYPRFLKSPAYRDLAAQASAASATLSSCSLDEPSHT

[13] = target: T10, 160C RGS8 (C107S) (Homo sapiens, UniProt P57771, C89S); experiment: FCPIA, 160C RGS8/Gαo binding
T10 sequence (P57771 56-171 C89S): T1 sequence (P57771 56-171 limits assumed) with C34S
Method in brief: (§3)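 RGS8 homology domain (N-terminal 6×His, pQE-80) with Cys→Ser site-directed mutations was chemically biotinylated on amines and loaded on avidin microspheres. Beads were treated with test compound or vehicle for 15 min at room temperature, then mixed with AlexaFluor-532-labelled Gαo plus GDP and aluminium fluoride. Binding was read by Luminex flow cytometry. Values are mean±SEM of three independent experiments.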

[14] = target: T5, WT RGS8; experiment: Gel filtration then FCPIA competition, WT RGS8; assay type: binding
[15] = target: T11, RGS19 (Homo sapiens, UniProt P49795); experiment: FCPIA, RGS19/Gαo binding
T11 sequence (P49795 1-206 limits assumed): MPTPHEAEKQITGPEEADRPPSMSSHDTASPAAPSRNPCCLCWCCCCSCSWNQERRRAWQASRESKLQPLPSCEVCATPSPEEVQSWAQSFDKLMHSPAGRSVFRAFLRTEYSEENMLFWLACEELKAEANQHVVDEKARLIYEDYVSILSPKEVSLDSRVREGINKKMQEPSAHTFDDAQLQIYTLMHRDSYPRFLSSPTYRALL
Method in brief: as §2

[16] = target: T12, RGS8cys− (C160S/C107S) (Homo sapiens, UniProt P57771, C142S/C89S); experiment: FCPIA, RGS8cys−/Gαo binding
T12 sequence (P57771 56-171 C89S/C142S): T1 sequence (P57771 56-171 limits assumed) with C34S, C87S
Method in brief: as §3

[17] = target: T13, RGS4 (Homo sapiens, UniProt P49798); experiment: ThermoFluor thermal stability, RGS4; assay type: binding
T13 sequence (P49798 52-205 limits assumed): T2 sequence (P49798 52-205 limits assumed)

[18] = target: T14, 107C RGS8 (C160S) (Homo sapiens, UniProt P57771, C142S); experiment: FCPIA, 107C RGS8/Gαo binding
T14 sequence (P57771 74-189 isoform P57771-2 C160S): T1 sequence (P57771 56-171 limits assumed) with C87S
Method in brief: as §3

[19] = target: T15, 160C RGS8 (Homo sapiens, UniProt P57771, C89S); experiment: Gel filtration after compound treatment, 160C RGS8
T15 sequence (P57771 56-171 C89S): T1 sequence (P57771 56-171 limits assumed) with C34S

[20] = target: T16, papain (Carica papaya, UniProt P00784); experiment: Papain activity assay; assay type: biochemical
T16 sequence (P00784 134-345): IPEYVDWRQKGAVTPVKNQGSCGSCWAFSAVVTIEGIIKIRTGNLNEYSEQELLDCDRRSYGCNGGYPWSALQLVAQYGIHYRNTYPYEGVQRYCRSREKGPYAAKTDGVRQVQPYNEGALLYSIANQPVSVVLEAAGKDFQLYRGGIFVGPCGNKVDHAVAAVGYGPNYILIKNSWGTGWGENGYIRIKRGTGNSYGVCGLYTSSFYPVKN
Method in brief: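 FITC-casein was added to 250 nM final. Fluorescence (ex 485/em 520 nm) was read at intervals in the dark, and concentration dependence was taken at 5 min. Values are mean±SEM of three independent experiments.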

[21] = target: T17, RGS8Cys− (Homo sapiens, UniProt P57771, C142S/C89S); experiment: ESI-LC/MS protein adduct analysis, RGS8Cys−; conditions: RGS8Cys− mutant
T17 sequence (P57771 74-189 isoform P57771-2 C107S/C160S): T1 sequence (P57771 56-171 limits assumed) with C34S, C87S

[22] = target: Gαo (UniProt P59215); experiment: flow cytometry protein interaction assay
Gαo (UniProt P59215), sequence (P59215 whole entry): as the sequence (P09471 whole entry) above, with I93V, A104S, T292P, P294S, A306T counted along it

[23] = read-out: irreversible inhibition of Gα binding after extensive washing
[24] = read-out: total amount of inhibition (without a wash step)
[25] = 100 μM, FITC-casein proteolysis
[26] = concentration dependence or concentration not stated

Compound: Cc1ccc(-n2sc(=O)n(Cc3ccc(F)cc3)c2=O)cc1 [CCG-50014, 4-(4-fluorobenzyl)-2-p-tolyl-1,2,4-thiadiazolidine-3,5-dione]
- effect on thermal stability of RGS8 [1]: thermally destabilizes
- effect on thermal stability of RGS8 ([1]; listed as CCGA-50014): concentration-dependently destabilized
- selectivity for RGS4 over RGS8 and RGS16 ([2]; FCPIA IC50 values): > 100 fold
- inhibitory activity against the RGS4-Gαo protein-protein interaction at pH 6.5 ([2]; FCPIA at pH 6.5 (control for papain assay)): retains full inhibitory activity
- Hill Slope ([2]; FCPIA, RGS4 wild type): −1.53
- reversibility of inhibition after washing with DTT ([2]; RGS4 beads, 100 μM for 15 minutes, wash with 1 mM DTT): partially reversed
- reversibility of inhibition after washing ([2]; RGS4 beads, 100 μM for 15 minutes, wash without DTT): irreversible inhibitor
- effect on intrinsic rate of GTP hydrolysis by Gαo [3]: did not alter
- competition for Gαo binding, treated versus vehicle-treated protein [4]: no discernable difference
- inhibition of RGS8/Gαo binding (in words) ([5]; FCPIA): fully inhibits
- Hill Slope ([5]; FCPIA, RGS8): −0.99
- Hill Coefficient ([5]; FCPIA, wildtype RGS8, Fig. 5): −0.79
- IC50 ([5]; IC50 (μM), FCPIA, wildtype RGS8, Fig. 5, three experiments): 6.1 µM
- reversibility of inhibition after washing with DTT ([5]; RGS8 beads, 100 μM for 15 minutes, wash with 1 mM DTT): partially reversed
- reversibility of inhibition after washing ([5]; RGS8 beads, 100 μM for 15 minutes, wash without DTT): irreversible inhibitor
- inhibition at 20 µM ([5]; read-out: total amount of inhibition (without a wash step), WT RGS8, 20 μM): 64 ± 2%
- effect on thermal stability of Gαo [6]: no effect
- adduct formation by LC-MS [7]: covalent adduct
- effect on GTPase accelerating (GAP) activity of RGS4 on Gαo [8]: concentration-dependently inhibits the GAP activity; also recorded: inhibited the GTPase accelerating activity
- effect on Gαo-dependent membrane localization of GFP-RGS4 [9]: reversed the membrane localization; also recorded: significant decrease
- effect on GTPase accelerating (GAP) activity of RGS8 on Gαo [10]: concentration-dependently inhibits the GAP activity; also recorded: inhibited the GTPase accelerating activity
- IC50 [11]: > 200 µM
- inhibition of RGS7/Gαo binding (in words) ([11]; FCPIA): did not have activity
- inhibition of RGS16/Gαo binding (in words) [12]: fully inhibits
- Hill Slope ([12]; RGS16): −1.33
- IC50 [13]: 0.71 µM
- reversibility of inhibition after washing ([13]; 160C RGS8, 20 μM): completely irreversible
- Hill Coefficient ([13]; FCPIA, 160C RGS8, Fig. 5): −0.36
- inhibition at 20 µM [13, 23]: ~50%
- inhibition at 20 µM [13, 24]: 56 ± 1%
- residual inhibition after gel filtration [14]: > 90%
- inhibition of RGS19/Gαo binding (in words) [15]: fully inhibits
- Hill Slope ([15]; RGS19): −0.61
- IC50 [16]: > 100 µM
- effect on thermal stability of RGS4 [17]: concentration-dependently destabilized
- IC50 [18]: 46.5 µM
- reversibility of inhibition after washing ([18]; 107C RGS8, 20 μM): partially reversed
- Hill Coefficient ([18]; FCPIA, 107C RGS8, Fig. 5): −0.54
- inhibition at 20 µM [18, 23]: ~20%
- inhibition at 20 µM [18, 24]: 45 ± 2%
- state of the protein after compound treatment [19]: formed aggregates; also recorded: completely (and visually) aggregates
- effect on papain activity [20, 25]: no effect
- adduct formation by LC-MS [21]: No adducts are observed

Compound: CCN1C(=O)C=CC1=O [NEM, N-ethyl maleimide, reference compound]
- inhibition of RGS8/Gαo binding (in words) ([5]; FCPIA): no effect
- effect on papain activity [20, 26]: no effect

Compound: NC(=O)CI [iodoacetamide]
- effect on papain activity [20, 25]: markedly inhibits
- effect on papain activity [20, 26]: concentration-dependently inhibited
- effect on papain activity ([20]; concentration dependence or concentration not stated, listed as IA): inhibited the proteolytic activity of papain in a concentration-dependent manner

Compound: WT RGS8 treated with CCG-50014 (with its covalently attached CCG-50014), recovered from gel filtration (domain or fragment)
- fold less potent at competing for Gα binding than vehicle-treated RGS8 [22]: 14 fold
